# Screening results: PubChem BioAssay, several laboratories
# UPR XBP1 act = activators of adaptive XBP1 UPR arm, primary screen, cell-based, CHO-XBP1 luciferase reporter, luminescence, uHTS; IRE1-XBP1 UPR activation; percent of tunicamycin response, DMSO as zero; AID 463104, 2010; actives 0.33% (n = 330,000); activation, % at 20 µM;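 active = versus positive control, 20 µM dose yields 30% or more activation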;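 note: 100% = tunicamycin at 10 µg/mL and 0% = DMSO only wells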
#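 Assay system: IRE1-XBP1 luciferase reporter CHO line. Input: 1000 cells/well. Buffer or medium: F12 with 10% serum. Doses: 20 µM, 1% DMSO. Times: overnight seeding at 37 °C, 6 h compound treatment at 37 °C. Technique: Steady-Glo luciferase glow luminescence, 10 min after reagent addition.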
# Gli-Sufu block = Gli-Sufu pathway antagonists, primary screen, luciferase luminescence, Sufu-KO-LIGHT cells, uHTS. AID 588413, 2011. inhibition, % at 5 µM. Sufu-KO-LIGHT fibroblasts, Gli luciferase reporter luminescence. actives 0.74% (n = 340,000);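 active = inhibition above about 55%, limit read from the data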;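 note: 0% = DMSO-treated cells and 100% = wells with medium but no cells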
# CHOP UPR activ = activators of apoptotic CHOP UPR arm, primary screen, cell-based, CHO-CHOP luciferase reporter, luminescence, uHTS. UPR activation; percent of tunicamycin response over DMSO baseline. activation, % at 10 µM. actives 0.34% (n = 330,000);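 active = at 10 µM dose, activation of 40% or more, normalized to positive control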;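 note: 100% = tunicamycin at 10 µg/mL and 0% = DMSO alone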
#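 Test system: CHO-CHOP cells, stable luciferase reporter of PERK-eIF2a-CHOP signalling | Quantity: 500 CHO-CHOP cells per well | Buffer or medium: F12 plus 10% serum | Compound dosing: 10 µM single point, 0.5% DMSO | Schedule: 6 h compound treatment, 37 °C | Signal: Luciferase luminescence | Control set: Tunicamycin high control, DMSO low control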
# Jurkat NFkB inh = inhibitors of induced NF-kB luciferase reporter, primary screen, TCR NF-kB activation inhibitor project, cell-based, luminescence, uHTS; Jurkat, PMA/ionomycin-induced NF-kB luciferase reporter; inhibition, % at 4 µM; actives 0.53% (n = 330,000); in the data active = inhibition above about 50%
# 697 NFkB inh = inhibitors of PMA/ionomycin-induced NF-kB reporter, 697 cells, primary screen, B-cell NF-kB inhibitor project, cell-based, luminescence, uHTS. 697 B-cell NF-kB luciferase reporter, 16 h. inhibition, % at 4 µM. actives 0.33% (n = 330,000); in the data active = inhibition above about 35%
# CHOP inhibitor = inhibitors of CHOP promoter induction, primary screen, cell-based, unfolded protein response, luciferase reporter; CHO-K1 CHOP-promoter luciferase, tunicamycin-induced, 15-18 h; inhibition, % at 10 µM; actives 3.8% (n = 220,000); AID 2732, 2010;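 active = compounds that reduced the stress-induced luciferase reporter signal by more than about 70% of percent inhibition, limit read from the data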;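 note: 0% = tunicamycin plus vehicle and 100% = wells without tunicamycin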
# * = called active by the depositor; nt = not tested or not shown. Sampled rows, rich in hits. Any-hit rate of the full collection: about 3.9%.
SMILES,UPR XBP1 act,Gli-Sufu block,CHOP UPR activ,Jurkat NFkB inh,697 NFkB inh,CHOP inhibitor
Clc1ncccc1-c1nnn(-c2ccccc2)n1,-1,-52,3,-138,-148,-13
CCn1c(SCc2nc3scc(-c4ccccc4)c3c(=O)[nH]2)nnc1-c1ccc(Cl)cc1,1,11,-1,-1,-16,93*
O=C1/C(=C\c2ccc(O)cc2)SC(=S)N1c1cccnc1,4,14,2,12,-16,78*
CN1C(=O)c2cccc(NCCCN3C(=O)c4ccccc4C3=O)c2C1=O,0,-8,1,-39,-60,5
O=C(CSc1nnnn1C1CCCCC1)Nc1ccccc1F,5,0,-1,8,12,-13
Cc1ccc(C(C(=O)NC2CCCCC2)N(Cc2ccco2)C(=O)Cc2c[nH]c3ccccc23)o1 (centres undefined),0,21,-1,4,21,87*
Cc1cccc(CSc2ncnc3ccccc23)c1,-1,-20,3,-30,2,73*
O=C(/C=C/c1cn(CC(O)CN2CCCCCC2)c2ccccc12)c1cccs1 (centres undefined),8,6,4,-3,-17,-10
CC(=O)Oc1oc(-c2ccccc2)nc1C=Nc1ccccc1,4,-24,0,10,-1,-2
OC(COC(c1ccc(Cl)cc1)c1ccc(Cl)cc1)CN1CCN(c2ccccn2)CC1 (centres undefined),-2,29,-2,4,11,91*
Cc1occc1C(=O)N/N=C/c1c(O)ccc2ccccc12,-2,36,4,44,-53,nt
Cc1ccc2[nH]c(=O)c(CN(Cc3ccccc3)Cc3nnnn3C3CCCC3)cc2c1,-2,6,4,-40,-15,76*
O=C(CN1CCCc2ccccc21)Nc1ccc(F)cc1[N+](=O)[O-],-3,3,2,2,15,74*
CSc1ccccc1NC(=O)CSCc1ccccc1Br,-1,13,-3,9,23,72*
CCN(CC)c1ccc(NC(=O)c2ccc3c(c2)OCO3)cc1,-2,-87,12,-81,-88,nt
COCCNC(=O)c1c(N)n(CCC2=CCCCC2)c2nc3ccccc3nc12,-1,-5,0,-6,-2,78*
Clc1ccc(NNc2ccnc3cc(Cl)ccc23)cc1,-3,13,5,-2,11,13
CC(C)[C@H](NS(=O)(=O)c1ccccc1F)C(=O)NC1CCCCC1,-2,-4,1,-3,-3,nt
O=C(NCCc1ccccc1)c1cc([N+](=O)[O-])ccc1N1CCOCC1,-2,1,-1,8,10,nt
NS(=O)(=O)c1ccc(N2CCOCC2)c(C(=O)NCc2ccc3c(c2)OCO3)c1,0,-10,0,-8,11,nt
O=C(O)CSCC(=O)Nc1cc(C(F)(F)F)ccc1Cl,-3,-5,-1,-9,-37,-14
O=C(c1cccs1)N1CCN(CCCc2ccccc2)CC1,-1,-3,-1,-22,-13,75*
Cc1cc(C)nc(NS(=O)(=O)c2ccc(N/C=C/C(=O)c3ccc(Cl)c(Cl)c3)cc2)n1,-2,2,0,2,-11,80*
COc1ccc(C)cc1NC(=S)N1CC(C)OC(C)C1 (centres undefined),-3,-9,2,7,16,nt
O=C(N1CCCC1)C12CC3CC(CC(Cl)(C3)C1)C2,0,0,-1,-24,9,nt
SMILES,UPR XBP1 act,Gli-Sufu block,CHOP UPR activ,Jurkat NFkB inh,697 NFkB inh,CHOP inhibitor
Cc1cc(C(C)(C)CC(C)(C)C)ccc1OCCOCC[N+](C)(C)Cc1ccccc1,1,65*,2,17,23,nt
COc1ccccc1C1Nc2cccc3cccc(c23)N1,3,23,1,6,-8,87*
CCOC(=O)C1(CCC(C)C)CC(CSc2nc3ccccc3[nH]2)OC1=O (centres undefined),-5,3,-3,4,-39,89*
CC(C)OCc1c(C(=O)OC/C(O)=C(\C#N)c2nc3ccccc3[nH]2)oc2ccccc12,-4,-3,0,1,11,38
CCOC(=O)N1CCN(C(=O)C(C)(C)Oc2ccc(Cl)cc2)CC1,3,-1,0,-22,-3,83*
COc1cc(C(=O)OCC(=O)c2ccc(S(=O)(=O)N3CCCCC3)cc2)cc(OC)c1OC,0,7,0,13,-1,nt
CC1(c2ccc3noc(-c4cccc(F)c4)c3c2)OCCO1,-2,-1,1,-29,23,38
Cn1nc(C#N)c(=O)[nH]c1=O,nt,3,nt,nt,nt,nt
O=C(Nc1ccccc1)Nc1cccc(Cl)c1,0,-41,4,-41,-47,95*
O=C(CCNC(=O)C1CCN(S(=O)(=O)c2ccc(F)cc2)CC1)NCc1ccc(F)cc1,-4,-21,1,6,1,nt
Cc1ccc(C2CC(=O)C(C=NCCN3CCN(C(=S)Nc4ccc(F)cc4)CC3)=C(O)C2)cc1 (centres undefined),-4,13,0,-13,17,6
N=C1S/C(=C\c2ccc(O)cc2)C(=O)N1c1ccc(F)cc1,8,0,0,20,8,83*
Cc1cc(OC(=O)N2CCCCC2)cc(C)c1Cl,0,8,0,-1,-4,76*
O=C(CNS(=O)(=O)c1ccc(F)cc1)N1CCN(c2ccccc2)CC1,-3,-3,3,-7,4,80*
Cc1ccc(N(C(=O)c2csnn2)C(C(=O)NC2CCCCC2)c2ccncc2)c(C)c1 (centres undefined),-5,nt,2,-5,10,nt
O=C(CSc1nc2ccccc2o1)Nc1nc2ccc(Br)cc2s1,3,-10,2,-18,-15,93*
Cc1ccnc(NC(=O)C2CC(=O)N(Cc3ccccc3)C2)c1 (centres undefined),-3,-10,2,-92,-105,nt
Cc1ccc(NC(=O)C2CCN(C(=O)OC(C)(C)C)CC2)cc1S(=O)(=O)N1CCCCC1,-2,nt,2,4,-6,nt
